Experiments:
[1] = molecular target: T1, Glutaminase kidney isoform, mitochondrial (Homo sapiens, UniProt O94925); assay: Inhibition of GLS1 (unknown origin)
T1 sequence (O94925 whole entry): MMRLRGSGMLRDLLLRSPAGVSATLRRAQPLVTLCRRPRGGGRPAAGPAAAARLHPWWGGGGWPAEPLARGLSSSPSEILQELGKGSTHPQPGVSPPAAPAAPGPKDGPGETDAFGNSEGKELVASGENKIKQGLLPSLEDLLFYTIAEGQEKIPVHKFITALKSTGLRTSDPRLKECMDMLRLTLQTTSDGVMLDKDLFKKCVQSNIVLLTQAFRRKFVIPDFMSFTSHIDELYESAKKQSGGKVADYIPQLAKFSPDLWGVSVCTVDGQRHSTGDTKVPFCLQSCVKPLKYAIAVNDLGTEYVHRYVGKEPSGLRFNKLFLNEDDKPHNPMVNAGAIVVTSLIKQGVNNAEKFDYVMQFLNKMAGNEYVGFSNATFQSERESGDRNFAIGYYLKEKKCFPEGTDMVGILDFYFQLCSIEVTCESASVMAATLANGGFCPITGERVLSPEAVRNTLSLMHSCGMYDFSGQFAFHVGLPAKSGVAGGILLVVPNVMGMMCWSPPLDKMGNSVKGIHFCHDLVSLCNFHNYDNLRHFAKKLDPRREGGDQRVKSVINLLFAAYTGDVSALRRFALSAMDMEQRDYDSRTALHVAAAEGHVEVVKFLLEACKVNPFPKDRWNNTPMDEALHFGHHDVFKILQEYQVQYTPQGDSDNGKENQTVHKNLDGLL

LR = assay: (§1) Antiproliferative activity against human LR cells incubated for 72 hrs by Celltiter-Glo assay; type: functional, cell-based
How it was run: (§2)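 Cells treated with 0, 0.01, 0.03, 0.1, 0.3 and 1 μM of compound for 72 h. Viability read by CellTiter-Glo luminescence. IC50 taken from the dose–response curves. LR cells are LDK378-resistant. A549 and H460 carry co-occurring KRAS and KEAP1 mutations, and H358 carries a KRAS mutation only.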

[2] = as §1; type: functional, cell-based; how it was run: as §2
A549 = assay: Antiproliferative activity against human A549 cells incubated for 72 hrs by Celltiter-Glo assay; type: functional, cell-based; settings: A549, 72 h; how it was run: as §2
NCI-H460 = assay: Antiproliferative activity against human NCI-H460 cells incubated for 72 hrs by Celltiter-Glo assay; type: functional, cell-based; settings: NCI-H460, 72 h; how it was run: as §2
NCI-H358 = assay: Antiproliferative activity against human NCI-H358 cells incubated for 72 hrs by Celltiter-Glo assay; type: functional, cell-based; settings: NCI-H358, 72 h; how it was run: as §2

| SMILES | IC50 [1] [nM] | Activity (LR) | further results |
| --- | --- | --- | --- |
| O=C1Cc2cccc(c2)OCCCOCCCOc2cccc(c2)CC(=O)Nc2nnc(s2)CCCCc2ccc(nn2)N1 | 800 | – | – |
| O=C1Cc2cccc(c2)OCCOCCOc2cccc(c2)CC(=O)Nc2ccc(nn2)CCCCc2ccc(nn2)N1 | 430 | Dose-Dependent Effect | – |
| O=C1Cc2cccc(c2)OCCOCCOc2cccc(c2)CC(=O)NC2=NN=C(CCCCCC3=NN=C(N1)S3)S2 | 10000 | – | – |
| O=C1Cc2cccc(c2)OCCOc2cccc(c2)CC(=O)NC2=NN=C(CCCCC3=NN=C(N1)S3)S2 | 980 | – | – |
| O=C1Cc2cccc(c2)OCCOCCOCCOCCOc2cccc(c2)CC(=O)NC2=NN=C(CCCCC3=NN=C(N1)S3)S2 | 4000 | – | – |
| O=C1Cc2cccc(c2)OCCCCCOc2cccc(c2)CC(=O)Nc2nnc(s2)CCCCc2ccc(nn2)N1 | 1000 | – | – |
| O=C1Cc2cccc(c2)OCCCCCCCOc2cccc(c2)CC(=O)Nc2nnc(s2)CCCCc2ccc(nn2)N1 | 3000 | – | – |
| O=C1Cc2cccc(c2)OCCOCCOc2cccc(c2)CC(=O)Nc2nnc(s2)CCCCc2ccc(nn2)N1 | 400 | Dose-Dependent Effect | – |
| O=C(Cc1cccc(OC(F)(F)F)c1)Nc1ccc(CCCCc2nnc(NC(=O)Cc3ccccn3)s2)nn1 | – | Dose-Dependent Effect | IC50 [2]: < 100 nM; IC50 (A549): 26 nM; IC50 (NCI-H460): 36 nM; IC50 (NCI-H358): > 1000 nM |
| O=C1Cc2cccc(c2)OCCOCCOc2cccc(c2)CC(=O)NC2=NN=C(CCCCC3=NN=C(N1)S3)S2 | 2000 | – | – |
| O=C1Cc2cccc(c2)OCCCOCCCOc2cccc(c2)CC(=O)Nc2ccc(nn2)CCCCc2ccc(nn2)N1 | 310 | Dose-Dependent Effect | IC50 [2]: < 100 nM; IC50 (A549): 95 nM; IC50 (NCI-H460): 88 nM; IC50 (NCI-H358): > 1000 nM |
| O=C1Cc2cccc(c2)OCCOCCOc2cccc(c2)CC(=O)NC2=NN=C(CCCC3=NN=C(N1)S3)S2 | 4000 | – | – |
| O=C1Cc2ccc(cc2)OCCOCCOCCOc2cccc(c2)CC(=O)Nc2nnc(s2)CCCCc2nnc(s2)N1 | 3000 | – | – |
| O=C1Cc2cccc(c2)OCCOc2cccc(c2)CC(=O)Nc2ccc(nn2)CCCCc2ccc(nn2)N1 | 180 | Dose-Dependent Effect | – |
